Measurements published in article PMC4423566 (Nature communications, 2015).
Values belong to the compound of their own block, whether it stands above or below them. Square brackets hold non-standard residues; d marks the D form. Peptide text beside a SMILES is read from it. * marks the point of attachment. X1 = CC(=O)N[C@@H]1[C@@H](O[C@@H]2O[C@H](CO)[C@H](O)[C@H](O)[C@H]2O)[C@@H](O)[C@@H](CO[C@@H]2O[C@H](CO)[C@@H](O[C@@H]3O[C@H](CO)[C@H](O)[C@H](O[C@]4(C(=O)O)C[C@H](O)[C@@H](NC(C)=O)[C@H]([C@H](O)[C@H](O)CO)O4)[C@H]3O)[C@H](O[C@@H]3O[C@@H](C)[C@@H](O)[C@@H](O)[C@@H]3O)[C@H]2NC(C)=O)O[C@@H]1*; Phe(4-CH2SO3H) = N[C@@H](Cc1ccc(CS(=O)(=O)O)cc1)C(=O)O; Mca = COc1ccc2c(CC(=O)*)cc(=O)oc2c1

Experiments:
[1] = molecular target: human P-selectin (Homo sapiens, UniProt P16109); experiment: Biacore binding assay, human P-selectin; details: from Kd 22 nM
[2] = molecular target: mouse P-selectin (Mus musculus, UniProt Q01102); experiment: Biacore binding assay, mouse P-selectin; details: printed as fold lower
[3] = test system: L-Sel-Ig; experiment: Biacore binding assay, L-selectin
How it was run: (§1)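 Biotinylated test glycopeptide was captured on a streptavidin-coated sensor chip at low (< 5 RU) or high (60 RU) density. P-, L- or E-selectin-Ig was applied at 2.5–60 μg/mL. Kinetic parameters were fitted to a 1:1 binding model. Affinity relative to P-Sel-Ig was estimated by comparing binding at the two capture densities.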

[4] = test system: E-Sel-Ig; experiment: Biacore binding assay, E-selectin
How it was run: as §1

[5] = test system: P-selectin; experiment: Microarray binding of glycopeptide mimics to selectin-Ig chimeras; design: species or system human and mouse; details: selectin-Ig chimeras 5-20 μg/mL, Alexa-488 anti-human IgG
[6] = Temperature- and pH-dependent stability by RP-HPLC; assay type: physicochemical
[7] = molecular target: human L-selectin Fc chimera (Homo sapiens, UniProt P14151); experiment: Flow cytometry, L-selectin Fc chimera binding to human U937; assay type: cell-based; details: read-out: IC50, inhibition of PSGL-1/L-selectin interactions; human leukocytes (human U937)
[8] = test system: E-selectin Fc chimera; experiment: Flow cytometry, E-selectin Fc chimera binding to leukocytes; assay type: cell-based, human and mouse; details: GSnP-6 0 - 30 μM
How it was run: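 Cells were heparinized mouse blood (cardiac puncture), citrated human blood, or cultured U937. They were incubated with test compound (0–30 μM) and species-matched selectin Fc chimera (2 μg/mL), then PE anti-Fc (1:100). Read-out was flow-cytometric MFI, expressed as percent inhibition versus PBS control, in triplicate. KPL1 and 4RA10 anti-PSGL-1 antibodies served as specificity checks.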

[9] = test system: human neutrophil and monocyte rolling and arrest on ICAM-1/P-selectin substrate; experiment: In vitro flow assay on ICAM-1/P-selectin substrate under shear; assay type: cell-based
How it was run: (§2)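 Aminosilanized glass was coated with human ICAM-1-Fc plus P- or E-selectin-Fc (5 μg/mL, 1 h). Human blood cells from healthy donors were density-separated and suspended in HEPES-buffered salt solution. Cells were exposed 10 min to PBS or test compound (up to 30 μM), then perfused at 2 dynes/cm2. Video ran 2 min at 7.5 frames/s. Centroids were tracked over 10 s; < 1 μm/s counted as arrested; capture and rolling velocity scored.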

[10] = test system: leukocyte rolling and arrest on substrates coated with ICAM-1 and E-selectin; experiment: In vitro flow assay on ICAM-1/E-selectin substrate under shear; assay type: cell-based, human; details: concentrations as high as 30 μM
How it was run: as §2

[11] = test system: leukocyte rolling in cremaster venules; experiment: Intravital microscopy of mouse cremaster, leukocyte rolling; assay type: in vivo; details: 4 μmol/kg IV
How it was run: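 Mice under IP ketamine/xylazine/atropine were kept on a 37°C blanket. Test compound (4 μmol/kg in saline) or saline was given through a jugular cannula. The cremaster was superfused with bicarbonate-buffered saline (5% CO2 in N2). Venules 30–40 μm were viewed 15–25 min post-surgical stimulation, seven per mouse. Velocities of 5–10 rolling leukocytes per venule were tracked over 2 s; mean and median were taken.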

[12] = test system: platelet-leukocyte aggregate formation; experiment: Platelet-leukocyte aggregates in human whole blood, dual-label flow cytometry; assay type: cell-based; details: 40 μM, PAR1-activating peptide
How it was run: (§3)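 Anticoagulated whole blood was treated with 40 μM test compound at room temperature. Stimulation used PAR1-activating peptide 40 μM (human) or PAR4-activating peptide 200 μM (mouse). Staining was anti-CD42a-PE/anti-CD45-APC (human) or anti-CD41-PE/anti-CD45-APC (mouse). CD45+ neutrophils and monocytes were gated by side scatter and scored as % platelet-positive. Saline and anti-CD62P (5 μg/mL) were controls. Samples were run in triplicate.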

[13] = test system: platelet-leukocyte aggregate formation; experiment: Platelet-leukocyte aggregates in mouse whole blood, dual-label flow cytometry; assay type: cell-based; details: 40 μM, PAR4-activating peptide
How it was run: as §3

[14] = test system: platelet-neutrophil binding and platelet aggregation in venules; experiment: TNF-α-induced venular inflammation, cremaster intravital microscopy; assay type: in vivo; details: 3 hr after TNF-α; GSnP-6 4 μmol/kg IV, antibody 75 μg/mouse IV
How it was run: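 Male C57BL/6 mice, 6–8 weeks old, received intrascrotal TNF-α (0.5 μg) 3 h before cremaster preparation. Just before imaging, test compound (4 μmol/kg), anti-CD62P or saline was given via jugular cannula. Labels were Dylight 649 anti-CD42b (platelets) and Alexa 488 anti-Gr-1 (neutrophils). Venules 30–45 μm (8–10/mouse, 5 mice) were imaged over 2 min. Platelet signal was taken as AUC normalized to vessel area, reported as median integrated fluorescence.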

[15] = molecular target: P-selectin; details: P-selectin inhibitor; cited from earlier work
[16] = test system: human platelet-monocyte aggregation; details: cited from earlier work
[17] = Biacore, compared with P-selectin
[18] = fold lower, densities < 5 RU vs 60 RU

experimental interaction energy with P-selectin [1]: -10.5 kcal/mol | Kd to murine P-selectin relative to human P-selectin [2]: ~ 9 fold | binding to L-selectin (in words) [3, 17]: lower affinity | affinity of L-Sel-Ig for immobilized GSnP-6 relative to P-Sel-Ig [3, 18]: ~ 25 fold | binding to E-selectin (in words) [4, 17]: lower affinity | affinity of E-Sel-Ig for immobilized GSnP-6 relative to P-Sel-Ig [4, 18]: ~ 25 fold | stability at low pH ([6]; pH 5, T = 37°C): without observed degradation products | stability at high temperature ([6]; pH 7.5, T = 60°C): without observed degradation products | IC50 [7]: ~30 µM | inhibition of E-selectin interactions (in words) [8]: not observed | IC50 ([9]; read-out: IC50, inhibition of neutrophil capture in shear flow, human neutrophils, 2 dynes/cm^2): 5 µM
Structure (SMILES): COc1ccc2c(CC(=O)NCCCC[C@H](N)C(=O)N[C@@H](CCC(=O)O)C(=O)N[C@@H](Cc3ccc(CS(=O)(=O)O)cc3)C(=O)N[C@@H](CCC(=O)O)C(=O)N[C@@H](Cc3ccc(CS(=O)(=O)O)cc3)C(=O)N[C@@H](CC(C)C)C(=O)N[C@@H](CC(=O)O)C(=O)N[C@@H](Cc3ccc(CS(=O)(=O)O)cc3)C(=O)N[C@@H](CC(=O)O)C(=O)N[C@@H](Cc3ccccc3)C(=O)N[C@@H](CC(C)C)C(=O)N3CCC[C@H]3C(=O)N[C@@H](CCC(=O)O)C(=O)N[C@H](C(=O)N[C@@H](CCC(=O)O)C(=O)N3CCC[C@H]3C(=O)N[C@@H](CC(C)C)C(=O)O)[C@@H](C)O[C@H]3O[C@H](CO[C@@H]4O[C@H](CO)[C@@H](O[C@@H]5O[C@H](CO)[C@H](O)[C@H](O[C@]6(C(=O)O)C[C@H](O)[C@@H](NC(C)=O)[C@H]([C@H](O)[C@H](O)CO)O6)[C@H]5O)[C@H](O[C@@H]5O[C@@H](C)[C@@H](O)[C@@H](O)[C@@H]5O)[C@H]4NC(C)=O)[C@H](O)[C@H](O[C@@H]4O[C@H](CO)[C@H](O)[C@H](O)[C@H]4O)[C@H]3NC(C)=O)cc(=O)oc2c1 [GSnP-6] (H-K(Mca)E[Phe(4-CH2SO3H)]E[Phe(4-CH2SO3H)]LD[Phe(4-CH2SO3H)]DFLPET(X1)EPL-OH; N-terminus and C-terminus assumed)
microarray binding to P-selectin (in words) [5]: bound to P-selectin more strongly than to E- or L-selectin | inhibition of rolling and arrest ([9]; 6 μM, human neutrophils and monocytes): 80% | leukocyte rolling and arrest on ICAM-1 and E-selectin (in words) [10]: did not perturb | increase in median rolling velocities vs saline [11]: 2 fold | mean leukocyte rolling velocity ([11]; 15-25 min after surgical stimulation): 74.9 ± 3.4 μm/s | inhibition of platelet-monocyte aggregate formation [12]: 72% | inhibition of platelet-neutrophil aggregate formation [12]: 65% | inhibition of platelet-monocyte aggregate formation [13]: 47% | inhibition of platelet-neutrophil aggregate formation [13]: 42% | platelet accumulation, median integrated platelet fluorescence (in words) [14]: limited platelet signal | platelet aggregation and platelet-PMN binding (in words) [14]: significantly reduced

Structure (SMILES): O=C(O)c1c(O)c(Cc2ccc(Cl)cc2)nc2c3c(ccc12)CCCC3 [PSI-697]
Kd [15]: ~200 µM | inhibition of human platelet-monocyte aggregation (in words) [16]: only weakly inhibits
